The term Kd denotes a measure of binding affinity in units of concentration. The term ΔTm denotes the change in melting temperature against a reference sample. For orientation: IC50 means the midpoint of a concentration-inhibition curve.

For data set [1], the target named is Quadruplex DNA. Description: Binding affinity toc-myc G4 quadruplex d(TTAGGGTTAGGGTTAGGGTTAGGGTT) DNA (unknown origin) assessed as dissociation constant by Microscale thermophoresis analysis. It is filed as nucleic-acid assay. The method, boiled down: (§1)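 MST with Cy5.5-labelled G4 oligonucleotide held at 20 nM, folded in 5 mM potassium phosphate pH 7.0 with 20 mM KCl plus 0.1% Tween. Ligand in 1:2 serial dilution mixed 1:1 with DNA, 20% DMSO final. Kd taken from binding curves.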
Background: Microscale thermophoresis detects binding through changes in fluorescence in a small temperature gradient.

Data set [2] concerns Quadruplex DNA. Description: Stabilization of human Tel26 G4 quadruplex DNA assessed as thermal stability by measuring difference in melting temperature t1/2 by circular dichroism spectroscopy. It is filed as nucleic-acid assay.
For data set [3], the system named is U2OS. Description: Induction of DNA damage in human U2OS cells assessed as increase in gammaH2AX phosphorylation at S139 incubated for 24 hrs by immunofluorescence microscopy. It is filed as functional, cell-based. Conditions: read-out: IC50 (the source's name). The method in brief: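 U2OS cells treated 24 h. Fixed with 4% formaldehyde, permeabilized with 0.5% Triton X-100, blocked with 8% BSA, stained with anti-γH2AX (1:500) and Alexa Fluor 594 secondary, DAPI counterstain. Fluorescence microscopy signal quantified as fold over untreated.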

A short description of data set [4]: Genotoxicity in mouse MNMCA1 cells assessed as induction of micronuclei formation measured after 24 hrs by DAPI staining based analysis. Format: toxicity, cell-based. Conditions: mnmca1, 24 h.
The target in data set [5] is Quadruplex DNA. Briefly: Displacement of thiazole orange from c-kit1 G4 quadruplex d(DNA AGGGAGGGCGCTGGGAGGAGGG) DNA (unknown origin) assessed as relative affinity by fluorescent intercalator displacement assay. It is filed as nucleic-acid assay. The method in brief: (§2)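 G4 DNA at 0.25 μM with 0.5 μM thiazole orange in 5 mM potassium phosphate pH 7.0 containing 20 mM KCl (LiCl for c-myc), 20 °C. Ligand titrated from 0.5 to 20 molar equiv with 3 min equilibration per addition. Excitation 485 nm, emission 500–650 nm. %displacement = 100 − (F/F0×100); DC50 is the concentration displacing 50% TO. Duplicate titrations.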

In data set [6] the target is Quadruplex DNA. Briefly: Binding affinity to c-kit1 G4 quadruplex d(DNA AGGGAGGGCGCTGGGAGGAGGG) DNA (unknown origin) assessed as dissociation constant by Microscale thermophoresis analysis. Format: nucleic-acid assay. The method, boiled down:
as §1

The subject of the next data set is MNMCA1. Description: Activation of IFN-beta in mouse MNMCA1 cells at 15 to 30 uM pretreated for 24 hrs followed by 48 hrs of drug recovery by ELISA. The settings on record: dose 15-30 µM, time 72.0 hrs. Format: functional, cell-based. The method, boiled down:
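MNMCA1 cells treated 24 h with compound at 15 or 30 μM, then 48 h recovery in fresh drug-free medium. IFN-B protein measured by ELISA in collected culture supernatants.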
A general note: An ELISA detects its analyte on a solid surface through an enzyme-linked reagent.

For data set [7], the system named is Quadruplex DNA. Description: Stabilization of c-kit1 G4 quadruplex d(DNA AGGGAGGGCGCTGGGAGGAGGG) DNA (unknown origin) assessed as thermal stability by measuring difference in melting temperature t1/2 by circular dichroism spectroscopy (reference value: 54 +/- 0.5 degC). Format: nucleic-acid assay. On the technique in general: Circular dichroism is the unequal absorption of left and right circularly polarised light.

Data set [8] is described as follows: Cytotoxicity against mouse MNMCA1 cells assessed as cell survival preincubated for 24 hrs with compound further incubated for 48 hrs in drug free medium by MTT assay. It is filed as functional, cell-based. The method, boiled down:
(§3)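 Exponentially growing cells seeded and treated 24 h after seeding with increasing concentrations for 24 h. Cells then recovered 48 h in drug-free medium. MTT added for 1 h at 37 °C, formazan dissolved in DMSO, absorbance read at 540 nm. IC50 from linear regression. Means ± SEM of two independent experiments in triplicate.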

In data set [9] the target is Quadruplex DNA. Briefly: Binding affinity to c-kit2 G4 quadruplex d(CGGGCGGGCGCTAGGGAGGGT) DNA (unknown origin) assessed as dissociation constant by Microscale thermophoresis analysis. Format: nucleic-acid assay. The method, boiled down:
as §1

The nature of data set [10]: Stabilization of F-c-kit1-T (unknown origin) assessed as difference in melting temperature t1/2 in presence of d(CGC GAA TTC GCG TIT CGC GAA TTC GCG) DNA hairpin (unknown origin) measured at 1:50 G4 to hairpin DNA ratio by FRET assay. The method, boiled down: (§4)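 FRET melting of 0.2 μM prefolded FAM/TAMRA dual-labelled c-kit1 G4 in 5 mM K phosphate pH 7.0 with 20 mM KCl. Ligand was added at 2 molar equiv, with unlabelled hairpin competitor at 3 or 10 μM final (15 or 50 equiv relative to G4). FAM emission was read at 520 nm (excitation 492 nm) while heating at 0.2 °C/min over 15–90 °C. ΔT1/2 is relative to no ligand; at least duplicate, averaged.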

Data set [11] concerns Quadruplex DNA. Description: Stabilization of F-c-kit1-T quadruplex DNA (unknown origin) by measuring difference in melting temperature t1/2 by FRET assay. It is filed as nucleic-acid assay. The method in brief: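 FRET melting of 0.2 μM prefolded FAM/TAMRA-labelled c-kit1 in 5 mM potassium phosphate pH 7.0 with 20 mM KCl, with ligand at 2 molar equiv. Unlabelled hairpin competitor added at 3 or 10 μM (15 or 50 equiv). FAM emission at 520 nm (excitation 492 nm) followed from 15 to 90 °C at 0.2 °C/min. ΔT1/2 versus no ligand. At least duplicate.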

The test system of data set [12] is Quadruplex DNA. Briefly: Stabilization of c-myc G4 quadruplex d(TTAGGGTTAGGGTTAGGGTTAGGGTT) DNA (unknown origin) assessed as thermal stability by measuring difference in melting temperature t1/2 by circular dichroism spectroscopy (reference value: 72 +/- 0.5 degC). Format: nucleic-acid assay.
Data set [13] concerns the target Quadruplex DNA. Briefly: Displacement of thiazole orange from c-myc G4 quadruplex d(TTAGGGTTAGGGTTAGGGTTAGGGTT) DNA (unknown origin) assessed as relative affinity by fluorescent intercalator displacement assay. It is filed as nucleic-acid assay. The method, boiled down:
as §2

In data set [14] the target is Quadruplex DNA. Description: Displacement of thiazole orange from c-kit2 G4 quadruplex d(CGGGCGGGCGCTAGGGAGGGT) DNA (unknown origin) assessed as relative affinity by fluorescent intercalator displacement assay. Format: nucleic-acid assay. The method, boiled down: as §2
A short description of data set [15]: Stabilization of F-c-kit1-T (unknown origin) assessed as difference in melting temperature t1/2 in presence of d(CGC GAA TTC GCG TIT CGC GAA TTC GCG) DNA hairpin (unknown origin) measured at 1:15 G4 to hairpin DNA ratio by FRET assay. The method, boiled down: as §4
A short description of data set [16]: Stabilization of d(CGC GAA TTC GCG TIT CGC GAA TTC GCG) DNA hairpin (unknown origin) assessed as thermal stability by measuring difference in melting temperature t1/2 by circular dichroism spectroscopy (reference value: 75.4 +/- 0.2 degC). The method, boiled down: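 CD melting of 15 μM annealed hairpin duplex in 5 mM K phosphate pH 7.0 with 20 mM KCl, with or without ligand at 2 molar equiv added to the folded DNA. The signal was followed at 252 nm from 20 to 100 °C at 1 °C/min, with T1/2 taken from a curve fit. ΔT1/2 is relative to DNA alone; duplicate runs, averaged.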

The test system of data set [17] is Quadruplex DNA. Description: Stabilization of G4 quadruplex DNA in human U2OS cells assessed as BG4 foci formation by measuring fold increase in G4 structure at 10 uM by immunofluorescence microscopy. Format: cell-based. The method, boiled down:
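U2OS cells on coverslips treated for […]. Fixed in methanol/acetic acid 3:1, permeabilized with 0.1% Triton X-100, blocked in 2% milk. Stained with 0.5 μg BG4 for 2 h, then anti-FLAG and Alexa Fluor 488 secondary. Signal quantified as fold over untreated.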

Data set [18] concerns U2OS. Briefly: Cytotoxicity against human U2OS cells assessed as cell survival preincubated for 24 hrs with compound further incubated for 48 hrs in drug free medium by MTT assay. It is filed as functional, cell-based. The method in brief:
as §3

For data set [19], the system named is Quadruplex DNA. Briefly: Stabilization of c-kit2 G4 quadruplex d(CGGGCGGGCGCTAGGGAGGGT) DNA (unknown origin) assessed as thermal stability by measuring difference in melting temperature t1/2 by circular dichroism spectroscopy (reference value: 61.5 +/- 0.5 degC). It is filed as nucleic-acid assay.

The source made the active and inactive calls. The calls are words filed in the database; no cut-off is given here.

As to `Cc1ccc(-c2nc3ccn4c(/C=N/NC(=N)N)c(-c5ccccc5)nc4n3c2/C=N/NC(=N)N)cc1`, the Kd at Quadruplex DNA [1] was 1500 nM; on Quadruplex DNA [6], 30 nM; at Quadruplex DNA [9] it was 40 nM. The ΔTm in the data set with Quadruplex DNA [2] amounted to 4.8 °C; in the data set on Quadruplex DNA [7] it was 18.2 °C; in data set [10], 19.2 °C; in the data set with Quadruplex DNA [11], 25.4 °C; with Quadruplex DNA [12], 16.9 °C; in data set [15], 22.2 °C. The results for the ΔTm (in data set [16]; with Quadruplex DNA [19]) were 1.3 °C and over 30 °C, respectively. For the same compound, the EC50 in the data set on U2OS [3] came out at 46000 nM. Further, the “fold change (FC)” value was 0.4 in data set [4] and 2.4 with Quadruplex DNA [17]. The IC50 at Quadruplex DNA [5] was determined as 1400 nM; in data set [8], 38500 nM; on Quadruplex DNA [13], 1600 nM; on Quadruplex DNA [14], 1400 nM; in the data set on U2OS [18], 46800 nM. Moreover, the result in the data set on MNMCA1 was Active.

The values above are taken from ChEMBL document CHEMBL5126632, “Balancing Affinity, Selectivity, and Cytotoxicity of Hydrazone-Based G-Quadruplex Ligands for Activation of Interferon β Genes in Cancer Cells” (J Med Chem, 2022).
